Calls of active or inactive are those of the source. The calls are words filed in the database; no cut-off is given here.
What was measured:
Mus musculus [1] = test: Neurotoxicity in CF1 albino mouse at 300 mg/kg, ip after 4 hrs; assay type: toxicity, organism-based; set-up: dose 300 mg/kg, route intraperitoneal; details: in vivo
Procedure, shortened: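 Male CF no. 1 albino mice (18-25 g) received a single ip dose as a suspension in 0.5% methylcellulose. The read-out was the number of animals showing neurotoxicity (minimal motor impairment) over the number tested.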

Mus musculus [2] = test: Teratogenic effect in SWV mouse assessed as number of dead fetuses at 502 mg/kg, ip administered on morning of day 8 of gestation; assay type: toxicity, organism-based; set-up: dose 502 mg/kg, route intraperitoneal; details: in vivo
Procedure, shortened: (§1)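 Inbred SWV mouse strain highly susceptible to VPA-induced neural tube defects. Each dam received a single ip injection on gestation day 8.5, dosed within 1.8-4.2 mmol/kg, against a control of 25% aqueous Cremophor EL. Groups were compared with the control, and with the matched VPA sodium-salt dose, by Fisher's exact test (p < 0.05).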

Mus musculus [3] = test: Anticonvulsant activity in CF1 albino mouse assessed as protection against scMet-induced seizures at 50 mg/kg, ip; assay type: functional, organism-based; set-up: dose 50 mg/kg
Procedure, shortened: (§2)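 Adult male CF no. 1 albino mice (18-25 g) dosed intraperitoneally with compound suspended in 0.5% methylcellulose (0.01 mL/g). Convulsant challenge given subcutaneously as a 0.85% pentylenetetrazol solution in 0.9% saline. Read-out is animals protected over animals tested, with neurotoxicity scored in parallel.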

Mus musculus [4] = test: Teratogenic effect in SWV mouse assessed as number of implants at 336 mg/kg, ip administered on morning of day 8 of gestation; assay type: toxicity, organism-based; set-up: dose 336 mg/kg, route intraperitoneal; details: in vivo; procedure, shortened: as §1
Mus musculus [5] = test: Anticonvulsant activity in CF1 albino mouse assessed as protection against scMet-induced seizures at 100 mg/kg, ip after 0.5 hrs; assay type: functional, organism-based; set-up: dose 100 mg/kg; procedure, shortened: as §2
Rattus norvegicus [6] = test: Anticonvulsant activity in albino Sprague-Dawley rat assessed as protection against scMet-induced seizures at 25 mg/kg, po; assay type: functional, organism-based; set-up: dose 25 mg/kg
Procedure, shortened: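 Oral dosing of male Sprague-Dawley rats (100-150 g) with compound in 0.5% methylcellulose. Convulsant challenge given subcutaneously as a 2.82% pentylenetetrazol solution in 0.9% saline. Groups of about 8 rats per dose. For quantitation, doses spanning 0% to 100% protection were fitted by probit analysis to give ED50 with 95% confidence interval.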

Mus musculus [7] = test: Anticonvulsant activity in ip dosed CF1 albino mouse assessed as protection against scMet-induced seizures; assay type: functional
Procedure, shortened: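 Adult male CF no. 1 albino mice (18-25 g) dosed ip with compound suspended in 0.5% methylcellulose (0.01 mL/g body weight). Seizures were induced by subcutaneous pentylenetetrazol, given as a 0.85% solution in 0.9% saline. ED50 was found by varying the dose to give 3-4 points between 0% and 100% protection, then probit analysis with 95% confidence intervals.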

[8] = Neurotoxicity in ip dosed CF1 albino mouse assessed as minimal motor impairment; assay type: toxicity, organism-based; details: CF1, mouse, in vivo
Procedure, shortened: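 Mice: male CF no. 1 albino (18-25 g), ip dosing in 0.5% methylcellulose. Minimal motor impairment was scored, with doses varied to give four points between no impairment and all animals impaired.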

Rattus norvegicus [9] = test: Anticonvulsant activity in po dosed albino Sprague-Dawley rat assessed as protection against scMet-induced seizures; assay type: functional
Procedure, shortened: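 Male Sprague-Dawley albino rats (100-150 g) were dosed orally in 0.5% methylcellulose and tested by MES or by sc pentylenetetrazol (2.82% in 0.9% saline). Doses were varied to give 3-4 points between 0% and 100% protection. ED50 and 95% confidence intervals came from probit analysis.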

Mus musculus [10] = test: Anticonvulsant activity in CF1 albino mouse assessed as protection against 32 mA-current-induced seizure at 130 mg/kg, ip by 6Hz psychomotor seizure test; assay type: functional, organism-based; set-up: dose 130 mg/kg
Procedure, shortened: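 6 Hz psychomotor seizure test in male CF no. 1 mice, with compound given ip as a 0.5% methylcellulose suspension. Groups of 8 animals per dose. The 32 mA test used 25, 70 and 130 mg/kg; the 44 mA test used 25, 50, 75 and 100 mg/kg. ED50 and 95% confidence interval were obtained by probit analysis.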

Mus musculus [11] = test: Anticonvulsant activity in CF1 albino mouse assessed as protection against scMet-induced seizures at 300 mg/kg, ip after 4 hrs; assay type: functional, organism-based; set-up: dose 300 mg/kg; procedure, shortened: as §2
Mus musculus [12] = species: Mus musculus; test: Protective index, ratio of TD50 for CF1 albino mouse to ED50 for 44 mA-current-induced CF1 albino mouse seizure model; assay type: functional
Procedure, shortened: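 Protective index is the mouse TD50 (minimal motor impairment) divided by the 6 Hz test ED50 at 32 or 44 mA. Male CF no. 1 mice were dosed ip in 0.5% methylcellulose, and values came from probit analysis.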

Rattus norvegicus [13] = test: Anticonvulsant activity in albino Sprague-Dawley rat assessed as protection against scMet-induced seizures at 50 mg/kg, po after 15 mins; assay type: functional
Procedure, shortened: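 Male Sprague-Dawley albino rats (100-150 g) were given the compound orally as a suspension in 0.5% methylcellulose. Seizures were induced by subcutaneous pentylenetetrazol, dissolved in 0.9% saline as a 2.82% solution. The read-out was animals protected over animals tested.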

Mus musculus [14] = test: Anticonvulsant activity in CF1 albino mouse assessed as protection against maximal electroshock-induced seizures at 60 mg/kg, ip; assay type: functional, organism-based; set-up: dose 60 mg/kg
Procedure, shortened: (§3)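 Adult male CF no. 1 albino mice (18-25 g). Test compound suspended in 0.5% methylcellulose and given intraperitoneally at 0.01 mL/g body weight. Maximal electroshock challenge at the stated time. Read-out is the number of animals protected over the number tested; neurotoxicity is scored in parallel.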

Mus musculus [15] = test: Anticonvulsant activity in CF1 albino mouse assessed as protection against maximal electroshock-induced seizures at 30 mg/kg, ip after 0.5 hrs; assay type: functional, organism-based; set-up: dose 30 mg/kg; procedure, shortened: as §3
Rattus norvegicus [16] = test: Anticonvulsant activity in albino Sprague-Dawley rat assessed as protection against maximal electroshock-induced seizures at 50 mg/kg, po after 15 mins; assay type: functional
Procedure, shortened: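 Adult male Sprague-Dawley albino rats (100-150 g) dosed orally with compound suspended in 0.5% methylcellulose (0.04 mL per 10 g). Maximal electroshock challenge at the stated time. Protection is scored in 25% steps as the fraction of animals protected, with neurotoxicity recorded in parallel.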

Mus musculus [17] = test: Teratogenic effect in SWV mouse assessed as live fetuses at 671 mg/kg, ip administered on morning of day 8 of gestation; assay type: toxicity, organism-based; set-up: dose 671 mg/kg, route intraperitoneal; details: in vivo; procedure, shortened: as §1

Q: With `CC1(C)C(C)(C)C1(F)C(N)=O` as the compound, how does the Activity (Mus musculus [1]) read?
A: Non-toxic

Q: What about the Activity (Mus musculus [2]) of the same compound?
A: 0

Q: And the Activity (Mus musculus [3])?
A: Active

Q: And the Activity (Mus musculus [4])?
A: 112

Q: And the Activity (Mus musculus [5])?
A: Toxic

Q: What about the Activity (Rattus norvegicus [6]) of the same compound?
A: Active

Q: What about the ED50 (Mus musculus [7]) of the same compound?
A: 38 mg/kg

Q: And the TD50 [8]?
A: 120 mg/kg

Q: And the ED50 (Rattus norvegicus [9])?
A: 6.4 mg/kg

Q: And the Activity (Mus musculus [10])?
A: Active

Q: And the Activity (Mus musculus [11])?
A: Non-toxic

Q: And the PI (Mus musculus [12])?
A: 2

Q: And the Activity (Rattus norvegicus [13])?
A: 100%

Q: And the Activity (Mus musculus [14])?
A: inactive

Q: What about the Activity (Mus musculus [15]) of the same compound?
A: Non-toxic

Q: What about the Activity (Rattus norvegicus [16]) of the same compound?
A: inactive

Q: And the Activity (Mus musculus [17])?
A: 21.8%

From ChEMBL document CHEMBL1153988 (J Med Chem, 2009)
